Results gathered from unrelated publications.
Protocols differ between the studies behind these lines.
Target: Muscarinic acetylcholine receptor M1 (CHRM1, Homo sapiens, UniProt P11229)
Concentration: 10 µM
Sequence (P11229 1-460, as in one of the studies): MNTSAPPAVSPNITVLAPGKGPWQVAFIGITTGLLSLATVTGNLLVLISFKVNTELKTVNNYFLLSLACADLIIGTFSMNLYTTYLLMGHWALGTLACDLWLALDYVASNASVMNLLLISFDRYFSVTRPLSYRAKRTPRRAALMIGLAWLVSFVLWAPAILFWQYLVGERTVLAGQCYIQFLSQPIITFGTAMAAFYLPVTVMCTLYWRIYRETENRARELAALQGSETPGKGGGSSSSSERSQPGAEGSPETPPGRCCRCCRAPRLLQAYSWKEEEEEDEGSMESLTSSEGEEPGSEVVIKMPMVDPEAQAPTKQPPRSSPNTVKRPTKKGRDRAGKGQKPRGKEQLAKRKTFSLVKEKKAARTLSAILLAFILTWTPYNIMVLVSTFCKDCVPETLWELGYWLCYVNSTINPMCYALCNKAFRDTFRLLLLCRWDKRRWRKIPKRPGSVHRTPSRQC

SMILES	observed	method	inhibition
O=C(Nc1ccc(S(=O)(=O)N2CCC(Cl)CC2)cc1)c1ccc([N+](=O)[O-])o1	ligand displacement	radioligand	2%
Oc1cccc(Nc2nc(-c3ccc(F)cc3F)cs2)c1	cell-free assay	–	-66%
N#Cc1cc(Cn2c(N3CCCC3)nc3ccccc32)ccc1F	ligand displacement	–	-15.5%
CCN(Cc1ccccc1C(F)(F)F)C(=O)C1CCN(S(=O)(=O)c2ccc3[nH]ncc3c2)CC1	ligand displacement	radioligand	1%
O=C(c1ccc(Cl)cc1)N(Cc1ccccc1)C1CCCCC1	cell-free assay	–	-25.8%
CCN(CC)c1ccc(C2Nc3ccc(C(=O)c4ccccc4)cc3NC3=C2C(=O)CC(C)(C)C3)cc1 (centres unmarked)	ligand displacement	radioligand	-4%
CCCNc1nc2ccccc2n1Cc1ccc(Cl)cc1	ligand displacement	–	-16.1%
O=C1N=C(N2CCCCN2)S/C1=C\c1ccc(F)cc1O	ligand displacement	radioligand	< 10%
